Data taken from ChEMBL document CHEMBL5096187, “Efficient Synthesis and Bioevaluation of Novel Dual Tubulin/Histone Deacetylase 3 Inhibitors as Potential Anticancer Agents” (J Med Chem, 2021).
pIC50: −log10 of the molar value.

Assays:
[1] = system: B16-F10; test: Induction of apoptosis in mouse B16-F10 cells assessed as necrotic cells at 50 nM incubated for 48 hrs by Annexin V-FITC/PI analysis (reference value: 0.012 %); assay type: functional
[2] = Nephrotoxicity in C57BL/6 mouse assessed as effect on creatinine level in serum; assay type: toxicity; conditions: in vivo
[3] = Hepatotoxicity in C57BL/6 mouse assessed as effect on AST level in serum; assay type: toxicity
[4] = biological target: T1, Histone deacetylase 8 (Homo sapiens, UniProt Q9BY41); test: Inhibition of full length C-terminal his-tagged human recombinant HDAC8 ([…]) expressed in baculovirus in Sf9 insect cells using Ac-Leu-Gly-Lys (Tfa)-AMC as substrate pretreated for 5 mins followed by substrate addition and measured after 30 mins
T1 sequence (Q9BY41 whole entry): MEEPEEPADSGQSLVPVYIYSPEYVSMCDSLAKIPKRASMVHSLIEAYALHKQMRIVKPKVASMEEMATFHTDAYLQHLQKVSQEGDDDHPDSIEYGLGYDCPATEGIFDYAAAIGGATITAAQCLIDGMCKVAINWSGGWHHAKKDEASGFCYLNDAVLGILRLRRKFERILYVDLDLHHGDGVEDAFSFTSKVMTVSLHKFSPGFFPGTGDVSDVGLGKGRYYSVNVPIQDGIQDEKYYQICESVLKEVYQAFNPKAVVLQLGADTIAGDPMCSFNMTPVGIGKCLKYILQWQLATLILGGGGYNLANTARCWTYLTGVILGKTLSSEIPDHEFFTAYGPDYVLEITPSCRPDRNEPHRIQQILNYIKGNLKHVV

[5] = system: B16-F10; test: Induction of cell cycle arrest in mouse B16-F10 cells assessed as accumulation of cells in G2/M phase at 50 nM measured after 48 hrs by PI/RNaseA staining based flow cytometry analysis (Rvb= 5.76%); assay type: functional
[6] = Nephrotoxicity in C57BL/6 mouse assessed as effect on globulin GLO level in serum; assay type: toxicity; conditions: in vivo
[7] = system: B16-F10; test: Antitumor activity against mouse B16-F10 cells allografted in C57BL/6 mouse assessed as tumor growth inhibition at 10 mg/kg, ip administered for 14 days; assay type: functional; conditions: B16-F10, 336 h, time 14 day, read-out: TGI
Summary of the method: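 C57BL/6 mice were inoculated subcutaneously with 3×10⁵ B16-F10 cells in PBS and randomized (n = 8). Drugs in ethanol/polyoxyethylene castor oil/saline (1.25:1.25:7.5) or vehicle alone were given i.p. once daily for 14 days. Mice were sacrificed at day 14 and tumors weighed; TGI(%) = [1 − Wt/Wv] × 100 using mean tumor weights.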

[8] = biological target: T2, Protein deacetylase HDAC6 (Homo sapiens, UniProt Q9UBN7); test: Inhibition of full length N-terminal GST-tagged human recombinant HDAC6 (1 to 1215 residues) expressed in Baculovirus infected Sf9 cells using Ac-Leu-Gly-Lys (Ac)-AMC as substrate pretreated for 5 mins followed by substrate addition and measured after 30 mins
T2 sequence (Q9UBN7 whole entry): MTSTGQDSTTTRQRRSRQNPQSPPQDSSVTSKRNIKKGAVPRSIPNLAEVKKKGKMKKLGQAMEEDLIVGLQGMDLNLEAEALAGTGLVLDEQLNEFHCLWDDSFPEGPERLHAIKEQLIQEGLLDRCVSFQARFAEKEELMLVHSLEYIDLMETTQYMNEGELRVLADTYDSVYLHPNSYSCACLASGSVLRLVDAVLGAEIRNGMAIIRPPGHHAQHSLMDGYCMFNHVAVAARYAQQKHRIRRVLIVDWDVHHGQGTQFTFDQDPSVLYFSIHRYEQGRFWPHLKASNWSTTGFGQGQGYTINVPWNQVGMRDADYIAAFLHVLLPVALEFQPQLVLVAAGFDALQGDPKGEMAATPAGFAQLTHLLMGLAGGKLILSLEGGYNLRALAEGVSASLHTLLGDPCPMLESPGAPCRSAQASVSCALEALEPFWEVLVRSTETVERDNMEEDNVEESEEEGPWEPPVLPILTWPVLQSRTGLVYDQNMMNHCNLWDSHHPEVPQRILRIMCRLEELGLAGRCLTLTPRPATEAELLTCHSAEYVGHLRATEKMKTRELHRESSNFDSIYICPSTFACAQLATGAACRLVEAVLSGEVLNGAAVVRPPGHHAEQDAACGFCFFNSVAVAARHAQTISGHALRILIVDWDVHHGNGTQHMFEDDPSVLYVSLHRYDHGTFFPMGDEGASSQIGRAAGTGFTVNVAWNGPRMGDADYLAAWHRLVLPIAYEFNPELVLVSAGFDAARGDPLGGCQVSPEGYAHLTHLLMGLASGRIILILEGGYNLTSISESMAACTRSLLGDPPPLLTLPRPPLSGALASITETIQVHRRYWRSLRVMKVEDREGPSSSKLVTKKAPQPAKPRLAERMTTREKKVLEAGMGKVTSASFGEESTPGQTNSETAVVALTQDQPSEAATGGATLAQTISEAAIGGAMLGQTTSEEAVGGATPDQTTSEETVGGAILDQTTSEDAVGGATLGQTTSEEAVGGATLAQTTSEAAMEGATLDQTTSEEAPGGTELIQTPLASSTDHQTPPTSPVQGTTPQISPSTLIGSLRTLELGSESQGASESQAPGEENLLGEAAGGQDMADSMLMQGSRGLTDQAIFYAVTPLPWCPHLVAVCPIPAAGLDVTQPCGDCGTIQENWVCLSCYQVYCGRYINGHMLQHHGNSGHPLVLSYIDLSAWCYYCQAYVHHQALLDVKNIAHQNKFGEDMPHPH
Summary of the method: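 HDAC6 at 15 ng/well in Tris buffer pH 8.0 with MgCl2, BSA, NaCl and KCl. Ten 3-fold dilutions preincubated 5 min at room temperature, then 10 μM Ac-Leu-Gly-Lys(Ac)-AMC for 30 min at 37 °C. IC50 by normalized dose–response nonlinear fit; performed at least three times.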

[9] = system: B16-F10; test: Induction of apoptosis in mouse B16-F10 cells assessed as late apoptotic cells at 50 nM incubated for 48 hrs by Annexin V-FITC/PI analysis (reference value: 1.68 %); assay type: functional
[10] = system: B16-F10; test: Upregulation of AC-H3 in mouse B16-F10 cells incubated for 12 hrs by Western blot analysis; assay type: functional, cell-based; conditions: dose 20-200 nM, DDE = dose-dependent effect
Summary of the method: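 B16-F10 cells (5 × 10⁵/well) treated 12 h with DMSO or compound, lysed in RIPA buffer. 30 μg protein separated by SDS-PAGE and blotted onto PVDF. Blocked 5% BSA 2 h, primary antibody overnight at 4 °C, secondary 1.5 h. Ac-H3 probed, with histone H3 and GAPDH as loading controls; band density quantified; three independent experiments.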

[11] = Hepatotoxicity in C57BL/6 mouse assessed as effect on total bilirubin level in serum; assay type: toxicity
[12] = system: B16-F10; test: Induction of apoptosis in mouse B16-F10 cells assessed as late apoptotic cells at 25 nM incubated for 48 hrs by Annexin V-FITC/PI analysis (reference value: 0.00 %); assay type: functional
[13] = Cardiotoxicity in C57BL/6 mouse ssessed as effect on heart rate by ECG analysis; assay type: toxicity
Summary of the method: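 Mice aged 6–8 weeks dosed by intragastric gavage once daily for 14 days; ECG and heart rate recorded on a PowerLab system.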

pIC50 [4]: 4.93 | pIC50 [8]: 4.51
SMILES: COc1cc(C(=O)c2csc(-c3ccc(NC(=O)CCCC(=O)Nc4ccccc4N)cc3)n2)cc(OC)c1OC
Activity [1]: 1.9% | Activity [2]: Non-Toxic | Activity [3]: Non-Toxic | Activity [5]: 66.32% | Activity [6]: Non-Toxic | inhibition in vivo at 10 mg/kg [7]: 70% | Activity [9]: 32.3% | Activity [10]: Dde | Activity [11]: Non-Toxic | Activity [12]: 0% | Activity [13]: Non-Toxic
